Test results from ChEMBL document CHEMBL1147810, “Novel combretastatin analogues endowed with antitumor activity” (J Med Chem, 2006).
Calls of active or inactive are those of the source. The calls are words filed in the database; no cut-off is given here.

Key:
BMEC = experiment: Antiproliferative activity against bovine BMEC; assay type: functional, cell-based; settings: Bos taurus
Outline: (§1)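 Cells plated, then exposed 24 h after seeding to graded drug concentrations for 24 h. Drug removed, 48 h recovery in drug-free medium, surviving cells stained with sulforhodamine B (OD 564). […] BMEC: primary bovine adrenal cultures in DMEM, 20% FCS, heparin, brain extract.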

HCT-116 = experiment: Antiproliferative activity against human HCT116 cells; assay type: functional, cell-based; outline: as §1
A2780 [1] = experiment: Antiproliferative activity against doxorubicin-resistant human A2780-dx cells; assay type: functional, cell-based; outline: as §1
NCI-H460 [2] = experiment: Cell cycle arrest in NCI-H460 cells by accumulation at G1/0 phase cell at 3 nM post 24 hrs treatment; assay type: functional, Homo sapiens
NCI-H460 [3] = experiment: Cell cycle arrest in NCI-H460 cells by accumulation at S phase cell at 3 nM post 24 hrs treatment and 24 hrs recovery
MCF7-DOX = experiment: Antiproliferative activity against doxorubicin-resistant human MCF7-dx cells; assay type: functional, cell-based; outline: as §1
NCI-H460 [4] = experiment: Cell cycle arrest in NCI-H460 cells by accumulation at S phase cell at 3 nM post 24 hrs treatment and 48 hrs recovery
NCI-H460 [5] = experiment: Cell cycle arrest in NCI-H460 cells by accumulation at G2/M phase cell at 3 nM post 24 hrs treatment
A2780 [6] = experiment: Antiproliferative activity against human A2780 cells; assay type: functional, cell-based; outline: as §1
IGROV-1 = experiment: Antiproliferative activity against human IGROV1 cells; assay type: functional, cell-based; outline: as §1
NCI-H460 [7] = experiment: Cell cycle arrest in NCI-H460 cells by accumulation at G2/M phase cell at 3 nM post 24 hrs treatment and 24 hrs recovery
NCI-H460 [8] = experiment: Cell cycle arrest in NCI-H460 cells by accumulation at G1/0 phase cell at 3 nM post 24 hrs treatment and 24 hrs recovery; assay type: functional, Homo sapiens
MCF7 = experiment: Antiproliferative activity against human MCF7 cells; assay type: functional, cell-based; outline: as §1
MeWo = experiment: Antiproliferative activity against human MeWo cells; assay type: functional, cell-based; outline: as §1
NCI-H460 [9] = experiment: Cell cycle arrest in NCI-H460 cells by accumulation at G2/M phase cell at 3 nM post 24 hrs treatment and 48 hrs recovery
NCI-H460 [10] = experiment: Cell cycle arrest in NCI-H460 cells by accumulation at G1/0 phase cell at 3 nM post 24 hrs treatment and 48 hrs recovery; assay type: functional, Homo sapiens
NCI-H460 [11] = experiment: Cell cycle arrest in NCI-H460 cells by accumulation at S phase cell at 3 nM post 24 hrs treatment
HUVEC = experiment: Antiproliferative activity against human HUVEC; assay type: functional, cell-based; outline: as §1
NCI-H460 [12] = experiment: Antitumor activity in CD1 mice implanted with NCI-H460 xenografts at 60 mg/kg, po; assay type: functional, organism-based; design: dose 60 mg/kg; settings: Homo sapiens
Outline: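 NCI-H460 cells (3.0 × 10⁶ in HBSS) injected sc into right flank of female CD-1 nude mice; groups of eight once tumors reached ~30 mg (day 5). Oral 60 mg/kg twice daily, 5 days/week for 3 weeks; controls got vehicle. Caliper volumes (length × width²/2) twice weekly; toxicity scored as % max body-weight loss; Mann-Whitney U test.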

NCI-H460 [13] = experiment: Antiproliferative activity against human H460 cells; assay type: functional, cell-based; outline: as §1

Compound `COc1cc(/C=C\c2cc(O)c3cc(C)oc3c2)cc(OC)c1OC` has an IC50 (BMEC) of 93 nM.
Compound `COc1ccc(/C=C\c2cc(OC)c(OC)c(OC)c2)cc1O` [COMBRETASTATIN A4] has an IC50 (HCT-116) of 1.9 nM, an IC50 (A2780 [1]) of 1.66 nM and an Activity (NCI-H460 [2]) of 8%. For the same compound, the Activity (NCI-H460 [3]) was 22%, the IC50 (MCF7-DOX) was 2.3 nM and the Activity (NCI-H460 [4]) was 18%. The Activity (NCI-H460 [5]) was 79%, the IC50 (A2780 [6]) was 2.19 nM and the IC50 (IGROV-1) was 10.3 nM. It also gave an Activity (NCI-H460 [7]) of 16%, an Activity (NCI-H460 [8]) of 62% and an IC50 (MCF7) of 2 nM. The IC50 (MeWo) was 4 nM, the Activity (NCI-H460 [9]) was 27% and the Activity (NCI-H460 [10]) was 55%. It also gave an Activity (NCI-H460 [11]) of 12% and an IC50 (HUVEC) of 1.5 nM.
`COc1cc(/C=C/c2cc(OC)c3ccoc3c2)cc(OC)c1OC` was tested, and the IC50 (BMEC) was 75000 nM.
Compound `COc1cc(/C=C\c2cc(OC)c3ccoc3c2)cc(OC)c1OC` has an IC50 (BMEC) of 7500 nM.
`COc1cc(/C=C/c2cc(O)c3cc(C)sc3c2)cc(OC)c1OC` was tested, and the IC50 (BMEC) was 840 nM.
`COc1cc(/C=C/c2ccc3cc[nH]c3c2)cc(OC)c1OC` showed an IC50 (BMEC) of 1900 nM.
`COc1cc(/C=C\c2ccc3cc[nH]c3c2)cc(OC)c1OC` was tested, and the IC50 (BMEC) was 28 nM.
Compound `COc1cc(/C=C\c2cc(OP(=O)(O)O)c3ccsc3c2)cc(OC)c1OC` has an IC50 (HCT-116) of 3000 nM, an IC50 (A2780 [1]) of 750 nM and an IC50 (MCF7-DOX) of 487 nM. The IC50 (A2780 [6]) was 500 nM, the IC50 (IGROV-1) was 1610 nM and the Activity (NCI-H460 [12]) was “Active”. The IC50 (MCF7) was 639 nM, the IC50 (NCI-H460 [13]) was 620 nM and the IC50 (BMEC) was 640 nM. For the same compound, the IC50 (MeWo) was 830 nM and the IC50 (HUVEC) was 83 nM.
For `COc1cc(/C=C/c2cc(O)c3cc(C)oc3c2)cc(OC)c1OC`, the IC50 (BMEC) was 12300 nM.
`COc1cc(/C=C/c2cc(O)c3cc(-c4ccccc4)sc3c2)cc(OC)c1OC` showed an IC50 (BMEC) of 38000 nM.
For `COc1cc(/C=C\c2cc(O)c3cc(-c4ccccc4)oc3c2)cc(OC)c1OC`, the IC50 (BMEC) was greater than 2000 nM.
`COc1cc(/C=C/c2cc(O)c3cc(-c4ccccc4)oc3c2)cc(OC)c1OC` was tested, and the IC50 (BMEC) was greater than 20000 nM.
In the case of `COc1cc(/C=C\c2cc(O)c3c(-c4ccccc4)csc3c2)cc(OC)c1OC`, the IC50 (BMEC) is reported as greater than 2000 nM.
For `COc1cc(/C=C\c2cc(O)c3cc(-c4ccccc4)sc3c2)cc(OC)c1OC`, the IC50 (BMEC) was 23000 nM.
In the case of `COc1cc(/C=C/c2cc(O)c3c(-c4ccccc4)csc3c2)cc(OC)c1OC`, the IC50 (BMEC) is reported as greater than 20000 nM.
`COc1cc(/C=C\c2cc(O)c3cc(C)sc3c2)cc(OC)c1OC` gave an IC50 (BMEC) of 23 nM.
